{"source": "ChEMBL document CHEMBL5335782", "about": "“Discovery of new imidazotetrazinones with potential to overcome tumor resistance” (Eur J Med Chem, 2023)", "key": {"HCT-116 [1]": {"system": "HCT-116", "test": "Antiproliferative activity against MMR-deficient human HCT-116 cells assessed as inhibition of cell growth measured after […] by MTT assay", "format": "functional", "procedure,_shortened": "(§1)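 Cells seeded at 6.5×10^2/well, left overnight, then exposed to vehicle or agent (n = 4-8; final 0.5–1000 μM; DMSO stocks of 50 or 10 mM diluted in medium). MTT read at time of addition and after 6 days at 37 °C, 5% CO₂. MTT 0.4 mg/mL for 4 h, formazan taken up in DMSO, A550. GI50 from non-linear regression; mean ± SD of >3 experiments.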"}, "[2]": {"test": "Antiproliferative activity against human U373V cells assessed as inhibition of cell growth measured […] by MTT assay", "format": "functional", "procedure,_shortened": "as §1"}, "[3]": {"test": "Antiproliferative activity against MGMT-expressing human U373M cells assessed as inhibition of cell growth measured after […] by MTT assay", "format": "functional", "procedure,_shortened": "as §1"}, "[4]": {"test": "Intrinsic clearance in rat liver microsomes in presence of NADPH", "format": "ADME, Microsome", "conditions": "read-out: CLH"}, "HCT-116 [5]": {"system": "HCT-116", "test": "Induction of cell cycle arrest in MMR-deficient human HCT-116 cells assessed as accumulation of cells at pre-G1 phase at 20 uM measured after 120 hrs by propidium iodide staining based flow cytometry (Rvb ~5%)", "format": "functional"}, "[6]": {"test": "Half life of the compound in phosphate buffered saline at pH 6.8 by LC-MS analysis", "format": "physicochemical", "procedure,_shortened": "(§2)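 Half-life in phosphate buffers at pH 5, 6.8 or 7.4 followed by LC-MS; mean of two independent experiments.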"}, "[7]": {"test": "Permeability of the compound measured after 6 hrs by PAMPA assay", "format": "ADME", "conditions": "read-out: permeability", "procedure,_shortened": "(§3)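 PAMPA passive-diffusion assay run as contract research under the provider's protocols, with control compounds. After 6 h incubation, permeability (Pe) and percentage recovery determined.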"}, "[8]": {"test": "Half life in rat plasma", "format": "ADME, cell-free"}, "[9]": {"test": "Half life of the compound in phosphate buffered saline at pH 5.5 by 1H NMR spectroscopic analysis", "format": "physicochemical", "procedure,_shortened": "(§4)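 Half-life followed by ¹H NMR spectroscopy in phosphate buffers at pH 7.4 or 5.5.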"}, "[10]": {"test": "Induction of cell cycle arrest in MGMT-expressing human U373M cells assessed as accumulation of cells at G1 phase at 20 uM measured after 120 hrs by propidium iodide staining based flow cytometry (reference value: 66%)", "format": "functional"}, "[11]": {"test": "Intrinsic clearance in human liver microsomes in presence of NADPH", "format": "ADME, Microsome", "conditions": "read-out: CLH"}, "[12]": {"test": "Half life in human liver microsomes in absence of NADPH", "format": "ADME, Microsome"}, "[13]": {"test": "Intrinsic clearance in human liver microsomes in absence of NADPH", "format": "ADME, Microsome", "conditions": "read-out: CLH"}, "U373V": {"system": "U373V", "test": "Inhibition of cell colony formation in human U373V cells assessed as reduction in clonogenic survival at >=10 uM incubated for 24 hrs followed by drug removal and incubation in medium for 14 days", "format": "functional, cell-based", "procedure,_shortened": "(§5)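 Clonogenic survival: exponentially growing cells seeded in triplicate at 400 cells/well, attached overnight, then exposed for 24 h to 0, 2, 20 or 50 μM agent. Medium then replaced with drug-free medium for 14 days, or until control colonies held ≥50 cells. Colonies fixed in cold methanol, stained with 0.5% methylene blue, counted, and expressed relative to control. 2–3 experiments.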"}, "[14]": {"test": "Half life of the compound in phosphate buffered saline at pH 7.4 by 1H NMR spectroscopic analysis", "format": "physicochemical", "procedure,_shortened": "as §4"}, "[15]": {"test": "Permeability of the compound assessed as drug recovery measured after 6 hrs by PAMPA assay", "format": "ADME", "conditions": "read-out: Drug recovery", "procedure,_shortened": "as §3"}, "[16]": {"test": "Half life in rat liver microsomes in presence of NADPH", "format": "ADME, Microsome"}, "[17]": {"test": "Half life in human plasma", "format": "ADME, cell-free"}, "[18]": {"test": "Half life of the compound in phosphate buffered saline at pH 7.4 by LC-MS analysis", "format": "physicochemical", "procedure,_shortened": "as §2"}, "[19]": {"test": "Intrinsic clearance in rat liver microsomes in absence of NADPH", "format": "ADME, Microsome", "conditions": "read-out: CLH"}, "HCT-116 [20]": {"system": "HCT-116", "test": "Inhibition of cell colony formation in MMR-deficient human HCT-116 cells assessed as reduction in clonogenic survival at >=10 uM incubated for 24 hrs followed by drug removal and incubation in medium for 14 days", "format": "functional, cell-based", "procedure,_shortened": "as §5"}, "[21]": {"test": "Half life in rat liver microsomes in absence of NADPH", "format": "ADME, Microsome"}, "U373M": {"system": "U373M", "test": "Inhibition of cell colony formation in MGMT-expressing human U373M cells assessed as reduction in clonogenic survival at >=10 uM incubated for 24 hrs followed by drug removal and incubation in medium for 14 days", "format": "functional, cell-based", "procedure,_shortened": "as §5"}, "[22]": {"test": "Half life in human liver microsomes in presence of NADPH", "format": "ADME, Microsome"}, "[23]": {"test": "Cytotoxicity against human MRC5 cells assessed as inhibition of cell growth measured after 7 days by MTT assay", "format": "toxicity, cell-based", "conditions": "time 7 day", "procedure,_shortened": "as §1"}, "[24]": {"test": "Stability of the compound in phosphate buffered saline at pH 5.5 by 1H NMR spectroscopy", "format": "physicochemical", "conditions": "buffer", "procedure,_shortened": "as §4"}, "[25]": {"test": "Selectivity ratio of GI50 for cytotoxicity against human MRC5 cells to GI50 for antiproliferative activity against MMR-deficient human HCT-116 cells", "format": "toxicity, cell-based", "conditions": "MRC5 cells versus MMR-deficient HCT-116 cells, read-out: RatioGI50"}, "[26]": {"test": "Ratio of permeability across dog MDCK cells transfected with MDR1 to permeability across wild type dog MDCK cells", "format": "ADME, cell-based, Canis lupus familiaris"}, "[27]": {"test": "Stability of the compound in phosphate buffered saline at pH 7.4 by 1H NMR spectroscopy", "format": "physicochemical", "conditions": "buffer", "procedure,_shortened": "as §4"}, "[28]": {"test": "Half life of the compound in phosphate buffered saline at pH 5 by LC-MS analysis", "format": "physicochemical", "procedure,_shortened": "as §2"}, "[29]": {"test": "Induction of cell cycle arrest in MGMT-expressing human U373M cells assessed as accumulation of cells at G2/M phase at 20 uM measured after 120 hrs by propidium iodide staining based flow cytometry", "format": "functional"}}, "note": "Active and inactive are the calls of the source. The calls are words filed in the database; no cut-off is given here.", "data": [{"compound": "C#CCn1nnc2c(-c3nc(-c4ccc(S(C)(=O)=O)cc4)cs3)ncn2c1=O", "values": [{"measurement": "GI50", "setting": "HCT-116 [1]", "value": 37, "unit": "µM"}, {"measurement": "GI50", "setting": "[2]", "value": 22, "unit": "µM"}, {"measurement": "GI50", "setting": "[3]", "value": 14.7, "unit": "µM"}]}, {"compound": "C#CCn1nnc2c(-c3nc(C(C)C)cs3)ncn2c1=O", "values": [{"measurement": "GI50", "setting": "HCT-116 [1]", "value": 25.4, "unit": "µM"}, {"measurement": "GI50", "setting": "[2]", "value": 23.6, "unit": "µM"}, {"measurement": "GI50", "setting": "[3]", "value": 19, "unit": "µM"}]}, {"compound": "C#CCn1nnc2c(-c3nc(CN4CCOCC4)cs3)ncn2c1=O", "values": [{"measurement": "GI50", "setting": "HCT-116 [1]", "value": 12.2, "unit": "µM"}, {"measurement": "GI50", "setting": "[2]", "value": 23.9, "unit": "µM"}, {"measurement": "GI50", "setting": "[3]", "value": 10.2, "unit": "µM"}]}, {"compound": "C#CCn1nnc2c(-c3nc(CC)cs3)ncn2c1=O", "values": [{"measurement": "GI50", "setting": "HCT-116 [1]", "value": 14.8, "unit": "µM"}, {"measurement": "GI50", "setting": "[2]", "value": 23.5, "unit": "µM"}, {"measurement": "GI50", "setting": "[3]", "value": 9.67, "unit": "µM"}]}, {"compound": "C#CCn1nnc2c(-c3nccs3)ncn2c1=O", "values": [{"measurement": "microsomal CLint", "setting": "[4]", "value": 37.2, "unit": "µL/min/mg"}, {"measurement": "Activity", "setting": "HCT-116 [5]", "value": ">60", "unit": "%"}, {"measurement": "half-life", "setting": "[6]", "value": 5.46, "unit": "h"}, {"measurement": "Papp at 6 h", "setting": "[7]", "value": 3.18, "unit": "×10⁻⁶ cm/s"}, {"measurement": "half-life", "setting": "[8]", "value": 2.66, "unit": "min"}, {"measurement": "half-life", "setting": "[9]", "value": 1.07, "unit": "h"}, {"measurement": "Activity", "setting": "[10]", "value": 43, "unit": "%"}, {"measurement": "microsomal CLint", "setting": "[11]", "value": 44, "unit": "µL/min/mg"}, {"measurement": "half-life", "setting": "[12]", "value": 1.53, "unit": "h"}, {"measurement": "microsomal CLint", "setting": "[13]", "value": 16.4, "unit": "µL/min/mg"}, {"measurement": "inhibition", "setting": "U373V", "value": "Active"}, {"measurement": "half-life", "setting": "[14]", "value": 3, "unit": "h"}, {"measurement": "recovery at 6 h", "setting": "[15]", "value": 17.5, "unit": "%"}, {"measurement": "half-life", "setting": "[16]", "value": 0.63, "unit": "h"}, {"measurement": "GI50", "setting": "HCT-116 [1]", "value": 5.35, "unit": "µM"}, {"measurement": "half-life", "setting": "[17]", "value": 3.34, "unit": "min"}, {"measurement": "half-life", "setting": "[18]", "value": 3.29, "unit": "h"}, {"measurement": "microsomal CLint", "setting": "[19]", "value": 17.5, "unit": "µL/min/mg"}, {"measurement": "inhibition", "setting": "HCT-116 [20]", "value": "Active"}, {"measurement": "half-life", "setting": "[21]", "value": 1.32, "unit": "h"}, {"measurement": "inhibition", "setting": "U373M", "value": "Active"}, {"measurement": "half-life", "setting": "[22]", "value": 0.527, "unit": "h"}, {"measurement": "GI50 at 168 h", "setting": "[23]", "value": 25, "unit": "µM"}, {"measurement": "GI50", "setting": "[2]", "value": 3.59, "unit": "µM"}, {"measurement": "Stability", "setting": "[24]", "value": "Stable"}, {"measurement": "selectivity ratio", "setting": "[25]", "value": "> 5"}, {"measurement": "Ratio", "setting": "[26]", "value": 1.11}, {"measurement": "Stability", "setting": "[27]", "value": "Stable"}, {"measurement": "half-life", "setting": "[28]", "value": "> 8", "unit": "h"}, {"measurement": "Activity", "setting": "[29]", "value": 21, "unit": "%"}, {"measurement": "GI50", "setting": "[3]", "value": 4.09, "unit": "µM"}]}]}
